TRPN1 ag = zebrafish TRPN1 channel agonists, primary screen, cell-based, HEK293, calcium fluorescence. transient receptor potential cation channel N1 (TRPN1/NompC), Danio rerio. HEK293 zebrafish TRPN1-YFP, Fluo-8 calcium fluorescence; 100% = response to 87 µM carbachol. AID 1424, 2008. 220,000 compounds, 0.18% hits. activation, % at 3 µM;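 active means activation above its plate's cutoff, the mean activation of test wells on that plate plus 3 SD, cut at about 19% in these data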;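 further: 0% = DMSO alone and 100% = 87 µM carbachol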
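Material: zebrafish TRPN1-YFP in HEK293 cells. Doses: one dose of 3 µM, 0.3% DMSO. Incubation: dye 1 h 37 °C plus 30 min RT. Measured by: intracellular calcium fluorescence with Fluo-8.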
TRPML3 ag = human TRPML3 channel agonists, primary screen, cell-based, HEK293 TRPML3-YFP, Fluo-8 calcium fluorescence, 3 µM; Mucolipin-3 (Homo sapiens), Q8TDD5; 100% = the carbachol control signal; activation, % at 3 µM; 220,000 compounds, 0.29% hits; AID 1448, 2008;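 active means activation above its plate's cutoff, the mean activation of the plate's test wells plus 3 SD, cut at about 12% in these data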;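 further: 0% = DMSO only wells and 100% = carbachol wells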
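Test system: TRPML3-YFP stable HEK293 cells. Doses: single point at 3 µM. Incubation: dye loading 1 h 37 °C then 30 min ambient, 125 s read. Signal: Fluo-8 calcium dye fluorescence, ex 470-495, em 515-575 nm. Measure: percent activation from peak-to-basal fluorescence ratio, scaled between DMSO and carbachol.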
TAAR1 antag = human TAAR1 antagonists, primary screen, Fluo-8 calcium fluorescence, CHO RD-HGA16 cells | inhibition, % at 3 µM | 360,000 compounds, 1.5% hits | antagonist | Trace amine-associated receptor 1 (Homo sapiens), Q96RJ0;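 active means inhibition above a per-plate cutoff, the mean inhibition of test compounds on that plate plus 3 SD, cut at about 49% in these data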;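 further: 0% = DMSO plus EC80 beta-PEA response and 100% = DMSO alone without agonist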
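Test system: hTAAR1-expressing CHO RD-HGA16 cells, Gα16-coupled; Probe or stimulus: EC80 β-phenethylamine stimulus; Compound dosing: single nominal final test compound concentration of 3 µM; Timing: 140 s kinetic read after compound, 140 s after agonist; Signal: Fluo-8 calcium-sensitive fluorescence; Measure: % inhibition of agonist calcium response; Controls: DMSO and EC80 PEA controls.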
GPR7 antag = GPR7 receptor antagonists, primary screen, cell-based, fluorescence, single concentration; inhibition, % at 4.4 µM; 290,000 compounds, 1.1% hits; AID 1861, 2009; Neuropeptides B/W receptor type 1 (Homo sapiens), P48145; GPR7-expressing cells, fluorescence antagonist assay; in the data active means inhibition above about 16%, passing the limit was not always enough;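 further: cells stimulated with the agonist NPW; 0% = agonist with vehicle and 100% = vehicle without agonist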
TAAR1 agonist = human TAAR1 agonists, primary screen, Fluo-8 calcium fluorescence, CHO RD-HGA16 cells | activation, % at 3 µM | 360,000 compounds, 0.99% hits | vehicle wells 0%, saturating PEA agonist 100% | Trace amine-associated receptor 1 (Homo sapiens), Q96RJ0 | AID 624467, 2012;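 active means activation above the mean activation of all test compounds in the run plus 3 SD, cut at about 38% in these data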
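Test system: RD-HGA16 (CHO) cells co-expressing Gα16 and hTAAR1 | Doses: Single dose, 3 µM | Schedule: 17-24 h seeding, 75 min 37 °C dye, 30 min RT | Evaluation: % activation from peak over basal fluorescence ratio, DMSO-to-PEA scaled | Technique: Kinetic Fluo-8 calcium fluorescence | Benchmarks: Low control DMSO, high control PEA (EC100)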
LANA-H2A inh = blockers of LANA interaction with H2A/H2B – biochemical, FP readout, HTS, primary screen. cell-free LANA-H2A/H2B peptide, fluorescence polarization. 320,000 compounds, 0.6% hits. inhibition, % (no concentration beside the values). Protein LANA1 (Human herpesvirus 8 type P (isolate GK18)), Q9QR71; in the data active means inhibition mostly above about 10%, no sharp cut-off; inactive means mostly below about 6.7%
The depositor's hits bear a star; . = no result given; + = active, no number. This is a sample that favours compounds with a hit; in the whole collection about 3.4% have one here.

SMILES	TRPN1 ag	TRPML3 ag	TAAR1 antag	GPR7 antag	TAAR1 agonist	LANA-H2A inh
CC(C)C[C@H]1COc2cccc(F)c2S(=O)(=O)N1	.	.	-6.2	.	-0.5	.
O=C(C[n+]1cccc(O)c1)NCc1ccc(Cl)cc1	.	.	-9.0	-9.0	8.0	3.7
OCCN1CCN(c2cc(-c3ccc4ccccc4c3)nc3ccnn23)CC1	.	.	-5.1	.	4.6	.
Cc1[nH]c2ccccc2c1/C=N/NC(=O)c1cc(-c2cccs2)[nH]n1	1.8	0.5	57.6*	-4.8	15.8	2.4
O=C(C=Cc1ccc(O)c(O)c1)NCC(=O)NC(Cc1ccccc1)C(=O)O (stereo not given)	.	.	-2.5	.	3.0	.
C[C@@H]1CN(c2ccc(N3CCNC[C@@H]3C)cc2C#N)CCN1Cc1ccccc1	.	.	-0.9	.	4.4	.
COc1ccc(C(=O)NC(C)C2CC3CCC2C3)cc1 (stereo not given)	.	.	-24.9	4.0	-0.3	-6.0
Cc1cc(C)c(CN2CCN(C(=O)Cn3cnc(C(=O)Nc4ccc(C)c(C)c4)n3)CC2)c(C)c1	.	.	56.3*	.	26.9	.
COc1cc(CNC(C)C23CC4CC(CC(C4)C2)C3)ccc1OCC(=O)NC(C)(C)C (stereo not given)	.	.	2.1	19.5	20.8	4.6
O=C(Nc1cccc(S(=O)(=O)N2CCCC2)c1)c1cc(-c2ccccn2)nc2ccccc12	2.9	1.4	53.3*	-7.4	21.0	15.0
O=C1NC(c2ccc3c(c2)OCO3)c2c(-c3ccccc3)n[nH]c21 (stereo not given)	.	.	-5.9	.	3.7	.
Nc1c(C(=O)c2ccccc2)sc2nsc(SCCN3CCCC3)c12	26.2*	12.7*	-5.2	0.4	30.2	-2.0
COc1cccc(NC(=O)c2cc(-c3ccc(OC)cc3OC)nc3ccccc23)c1	.	.	53.3*	.	10.4	-3.2
Cc1cc(C)c(NC(=O)CN(C)C(C)C(=O)N2CCc3ccccc32)c(C)c1 (stereo not given)	.	.	-8.8	.	8.2	1.2
CCN(CC)c1ccc(C(=O)NNC(=O)CNC(=O)c2ccco2)cc1	.	.	-23.6	.	2.1	.
COc1ccc(CNC(=O)c2oc3ccc(S(=O)(=O)N4CCOCC4)cc3c2C)cc1	.	.	51.1*	9.4	28.8	4.2
C=CC[C@]12C[C@@]3(O[C@H](c4ccc(C(F)(F)F)cc4)N=C3C[C@H](c3ccc(OC)cc3)[C@H]1C)N(Cc1ccncc1)C2=O	.	.	-45.1	.	-0.1	.
COCCCNC(=O)CN(c1cc(OC)ccc1OC)S(=O)(=O)c1ccccc1	-1.1	0.9	-1.0	-0.9	5.3	18.7*
CCn1cc(C(=O)OCC(=O)c2cc(C)n(-c3cccc(C(F)(F)F)c3)c2C)c(=O)c2ccc(C)nc21	-1.4	0.0	-17.7	2.3	-2.1	53.6*
CCCC(=O)Nc1c2c(nn1-c1ccc(F)cc1)CS(=O)(=O)C2	.	.	5.1	-3.6	3.9	-2.1
O=C(c1cc(C2CC2)on1)N1CCCC(N2CCN(c3ccc(F)cc3)CC2)C1 (stereo not given)	.	.	-28.9	-13.5	1.8	12.6*
COc1ccccc1/C=N/NC(=O)c1ccc(NC(=O)c2ccccc2Br)cc1	2.1	0.1	50.7*	5.0	11.4	10.9
NC(=O)c1cccc(Nc2nc(C(N)C3CCCCC3)cs2)n1 (stereo not given)	.	.	-1.8	.	1.0	.
Cc1cc(NC(=O)CN2CCCC2c2nc3ccccc3s2)no1 (stereo not given)	-0.4	0.0	1.9	-5.0	6.3	15.5*
CCN(CC)C(=O)c1ccc(S(=O)(=O)c2ccccc2)cc1	.	.	2.0	-13.2	1.3	+
SMILES	TRPN1 ag	TRPML3 ag	TAAR1 antag	GPR7 antag	TAAR1 agonist	LANA-H2A inh
O=C(NCC(=O)N(c1cccnc1)C(C(=O)NC1CCCCC1)c1cccnc1)c1ccco1 (stereo not given)	0.1	0.8	16.7	-12.9	6.2	13.5*
Cc1ccc(C)c(C(=O)COC(=O)CCCC(=O)Nc2cc(C(F)(F)F)ccc2Cl)c1	0.1	-0.2	22.6	1.3	3.9	12.1*
O=C(NCCc1ccc(F)cc1)c1ccc2c(=O)n3c(nc2c1)CCC3	.	.	-28.6	.	3.0	2.3
COc1ccccc1/C=C/C(=O)NCC(=O)N/N=C/c1ccccc1	-0.6	0.1	-26.5	8.6	38.3*	-1.9
O=C(c1ccc(Cn2c(=S)[nH]c3ccccc3c2=O)cc1)N1CCN(c2ccccn2)CC1	1.4	0.6	57.4*	-5.5	9.2	4.3
Cc1ccc(S(=O)(=O)N(C)/N=C2/C(=O)N(CC(=O)O)c3ccccc32)cc1	.	.	-12.8	-0.6	0.9	5.5
C[C@H]1CN(S(=O)(=O)C(C)(C)C)[C@H](CCO)/C1=C\CCO	.	.	-22.3	.	0.8	.
Cc1ccccc1NC(=O)COC(=O)C1(C)CC1(Cl)Cl (stereo not given)	-1.7	-0.3	10.2	15.1	0.8	2.1
CCOC(=O)CCCCCC(=O)Nc1ccc2c(c1)C(=O)N([C@H](C)CO)C[C@@H](C)[C@@H](CN(C)S(=O)(=O)c1ccc(C)cc1)OCCCC[C@H](C)O2	.	.	-3.9	.	1.5	.
Cc1ccc(-c2cc(C(=O)Nc3cccc(S(=O)(=O)N(C)C)c3)c3ccccc3n2)o1	.	.	58.4*	0.5	28.8	-5.5
Cc1ccc(NS(=O)(=O)c2ccc(C(=O)NCC3CCCO3)cc2)cc1 (stereo not given)	3.9	3.7	-18.6	7.6	39.6*	-1.7
COc1ccc(NC(=O)c2ocnc2C)cc1OC	1.6	-0.2	.	-11.2	.	-0.6
CCNC(=O)C1CCCN1S(=O)(=O)c1ccc2ccccc2c1 (stereo not given)	.	.	-18.0	-8.2	4.6	-0.3
CCCCCCCCN1C(=O)[C@@H](CC(=O)NCCCN2CCCC2=O)C[C@@]2(C(=O)OC)C1=C[C@H](C(C)(C)C)O[C@@H]2C	.	.	-24.2	.	-2.4	.
CCCCN(C(=O)CCCc1nc2ccccc2s1)c1c(N)n(CC(C)C)c(=O)[nH]c1=O	.	.	-27.5	.	2.4	176.4*
COC(=O)[C@]12C[C@H](CC(=O)NCc3ccc(C)o3)C(=O)N(Cc3ccc4c(c3)OCO4)C1=C[C@H](COCc1ccccc1)O[C@@H]2C	.	.	-21.8	.	-0.7	.
CCOC(=O)c1ccc(NC(=O)c2cn(-c3ccccc3)nc2-c2ccncc2)cc1	-1.0	0.4	62.5*	-5.4	4.8	-6.8
O=C(CCl)N(c1ccc(Cl)cc1)c1c[nH]c2ccccc12	0.9	1.5	25.7	6.3	39.1*	0.7
Cc1ccc(C(=O)N/C(=C\c2ccc([N+](=O)[O-])cc2)C(=O)NCCc2ccccc2)cc1	0.6	-1.4	14.3	-6.4	43.1*	3.6
OC[C@@H]1CN(Cc2ccc3c(c2)OCO3)C[C@H](n2cnc3c(N4CCN(c5ccccc5)CC4)ncnc32)O1	.	.	54.8*	.	11.8	.
COCCN(CCOC)C(=O)c1ccc(NS(=O)(=O)c2ccc3[nH]c(=O)[nH]c3c2)cc1	.	.	-8.1	-0.5	3.4	32.9*
